Experiments:
patients [1] = conditions: cited from earlier work
patients [2] = conditions: cited from earlier work; remark: listed apart in the source
CDK1 = conditions: cited from earlier work
CDK2 = conditions: cited from earlier work
CDK4 = conditions: cited from earlier work
CDK7 = conditions: cited from earlier work
patients [3] = conditions: intravenous; cited from earlier work
Plasma pharmacokinetics = type: in vivo, human; conditions: across doses
How it was run: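 The test compound is given orally once daily for 7 days in 2-week cycles (S1). Plasma is sampled in cycle 1 on days 1, 2, 4, 7, 8 and 9, and in cycle 2 on days 1, 4 and 7. Cycle 1 day 1 is sampled from 30 min to 24 h after dosing and day 7 from 30 min to 96 h. Parent and metabolite are measured by validated LC-MS-MS, with calibration ranges of 0.00109–1.09 and 0.00105–1.05 μM respectively.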

Urinary excretion = type: in vivo, human; conditions: patients at the RP2D in S1
How it was run: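 Urine is collected only from S1 patients dosed at the recommended phase II dose, with once-daily oral dosing for 7 days in 2-week cycles. Parent compound and metabolite in urine are measured by validated LC-MS-MS, with calibration ranges of 0.217–109 μM for the parent and 0.210–105 μM for the metabolite.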

Cc1ncc(-c2ccnc(Nc3ccc(S(C)(=O)=O)cc3)n2)n1C(C)C [AZD438]
toxicities (patients [1]): myelotoxicity, GI toxicity, fatigue, skin rash and electrolytes inbalance, with no neurological toxicity

C[C@]12O[C@H](C[C@]1(O)CO)n1c3ccccc3c3c4c(c5c6ccccc6n2c5c31)CNC4=O [CEP-701]
most frequently reported side effects (patients [2]): predominantly GI-related (nausea, diarrhea, anorexia, constipation, and vomiting), and asthenia
patients with stable disease for at least six months (patients [2]): three
patients with stable disease for more than three months (patients [2]): Seven of 30

CCc1cnn2c(NCc3ccc[n+]([O-])c3)cc(N3CCCC[C@H]3CCO)nc12 [dinaciclib]
toxicities (patients [1]): myelotoxicity, GI toxicity, fatigue, skin rash and electrolytes inbalance, with no neurological toxicity

CN1CC[C@H](c2c(O)cc(O)c3c(=O)cc(-c4ccccc4Cl)oc23)[C@H](O)C1 [flavopiridol, reference compound]
inhibition of CDK1 (CDK1): demonstrated inhibition
inhibition of CDK2 (CDK2): demonstrated inhibition
inhibition of CDK4 (CDK4): demonstrated inhibition
inhibition of CDK7 (CDK7): demonstrated inhibition
clinical activity (patients [3]): showed activity in some patients with non-Hodgkin’s lymphoma, renal, prostate, colon, and gastric carcinomas
main side effects (patients [3]): secretory diarrhea, a proinflammatory syndrome associated with hypotension, and hyperglycemia

Nc1nc2cccc(-c3ccc(CN4CCS(=O)(=O)CC4)cc3)n2n1 [metabolite]
AUC0-24 of the metabolite relative to parent compound (Plasma pharmacokinetics): approximately 30%
Cmax of the metabolite relative to parent compound (Plasma pharmacokinetics): approximately 30%
amount excreted in urine (Urinary excretion): 13 % of dose

CC[C@H](CO)Nc1nc(NCc2ccccc2)c2ncn(C(C)C)c2n1 [seliciclib]
toxicities (patients [1]): myelotoxicity, GI toxicity, fatigue, skin rash and electrolytes inbalance, with no neurological toxicity
